Test results from ChEMBL document CHEMBL3352791, “Thioaryl naphthylmethanone oxime ether analogs as novel anticancer agents” (J Med Chem, 2014).
Activity calls are given as the source filed them. No cut-off for these calls is given here.

Experiments:
MCF7 [1] = assay: Cell cycle arrest in human […] MCF7 cells assessed as accumulation at S phase at 5 uM by propidium iodide staining by FACS analysis (reference value: 24.76%); assay type: functional
HeLa = assay: Antiproliferative activity against human HeLa cells after 24 hrs by MTT assay; assay type: functional, cell-based; settings: hela
MCF7 [2] = assay: Cell cycle arrest in human […] cells assessed as accumulation at G1 phase at 5 uM by propidium iodide staining by FACS analysis (reference value: 62.88%); assay type: functional
[3] = Antiproliferative activity against human COLO205 cells after 24 hrs by MTT assay; assay type: functional, cell-based; settings: COLO 205, 24 h
Outline: (§1)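 MTT viability: cells seeded at 1×10^4 per well in DMEM with 10% FBS, left to adhere overnight, then serum-starved 4 h. Compounds were given at a range of doses, with 0.1% DMSO vehicle as control. EC50 was taken from dose-response curves spanning 100nM-50µM. Data are mean ± SEM from at least three independent experiments.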

MCF7 [4] = assay: Antiproliferative activity against human […] cells assessed as growth recovery treated up to 5 uM for 24 hrs followed by maintained in drug free medium for 72 hrs by MTT assay; assay type: functional
[5] = Safety index, ratio of IC50 for human MCF10A cells to EC50 for human SW620 cells; assay type: toxicity, cell-based, SW-620; settings: MCF10A cells versus SW620 cells, read-out: Ratio IC50/EC50
Outline: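 Safety index is the IC50 in the normal cells divided by the EC50 in the cancer cells. Both values come from MTT assays: cells in DMEM with 10% FBS, serum-starved 4 h, then exposed to compound across a 100nM-50µM dose range with 0.1% DMSO as vehicle control.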

MCF7 [6] = assay: Cell cycle arrest in human […] cells assessed as accumulation at subG1 phase at 5 uM by propidium iodide staining by FACS analysis (reference value: 0.1%); assay type: functional
MCF7 [7] = assay: Cell cycle arrest in human […] cells assessed as accumulation at subG1 phase at 7.5 uM by propidium iodide staining by FACS analysis (reference value: 0.1%); assay type: functional
HEK293 = assay: Antiproliferative activity against HEK293 cells after 24 hrs by MTT assay; assay type: functional, cell-based; settings: Homo sapiens, HEK293, 24 h; outline: as §1
MDA-MB-231 [8] = assay: Cell cycle arrest in human […] cells assessed as accumulation at G2 phase at 5 uM by propidium iodide staining by FACS analysis (reference value: 22.74%); assay type: functional
[9] = target: ETS domain-containing protein Elk-1 (Homo sapiens) (UniProt P19419); assay: Inhibition of basal level ELK1 phosphorylation in human MDA-MB-231 cells at 1 uM by ELISA; assay type: cell-based
Sequence of ETS domain-containing protein Elk-1 (Homo sapiens) (P19419 whole entry, the tested form may be a part): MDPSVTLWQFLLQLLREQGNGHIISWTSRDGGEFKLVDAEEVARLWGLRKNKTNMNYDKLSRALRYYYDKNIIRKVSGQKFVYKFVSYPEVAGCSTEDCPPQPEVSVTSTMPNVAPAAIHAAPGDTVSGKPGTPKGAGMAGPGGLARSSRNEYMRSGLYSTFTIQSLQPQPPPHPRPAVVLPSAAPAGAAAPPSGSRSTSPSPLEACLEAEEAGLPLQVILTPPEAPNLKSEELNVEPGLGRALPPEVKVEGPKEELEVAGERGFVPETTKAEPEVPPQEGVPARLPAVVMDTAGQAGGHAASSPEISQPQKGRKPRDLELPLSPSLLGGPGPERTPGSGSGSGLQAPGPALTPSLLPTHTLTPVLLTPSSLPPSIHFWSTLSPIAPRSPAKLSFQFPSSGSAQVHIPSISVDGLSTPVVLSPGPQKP

[10] = target: Epidermal growth factor receptor (Homo sapiens) (UniProt P00533); assay: Inhibition of EGF-induced EGFR phosphorylation at Tyr1173 in human MDA-MB-231 cells at 0.1 uM by ELISA; assay type: cell-based
Sequence of Epidermal growth factor receptor (Homo sapiens) (P00533 whole entry): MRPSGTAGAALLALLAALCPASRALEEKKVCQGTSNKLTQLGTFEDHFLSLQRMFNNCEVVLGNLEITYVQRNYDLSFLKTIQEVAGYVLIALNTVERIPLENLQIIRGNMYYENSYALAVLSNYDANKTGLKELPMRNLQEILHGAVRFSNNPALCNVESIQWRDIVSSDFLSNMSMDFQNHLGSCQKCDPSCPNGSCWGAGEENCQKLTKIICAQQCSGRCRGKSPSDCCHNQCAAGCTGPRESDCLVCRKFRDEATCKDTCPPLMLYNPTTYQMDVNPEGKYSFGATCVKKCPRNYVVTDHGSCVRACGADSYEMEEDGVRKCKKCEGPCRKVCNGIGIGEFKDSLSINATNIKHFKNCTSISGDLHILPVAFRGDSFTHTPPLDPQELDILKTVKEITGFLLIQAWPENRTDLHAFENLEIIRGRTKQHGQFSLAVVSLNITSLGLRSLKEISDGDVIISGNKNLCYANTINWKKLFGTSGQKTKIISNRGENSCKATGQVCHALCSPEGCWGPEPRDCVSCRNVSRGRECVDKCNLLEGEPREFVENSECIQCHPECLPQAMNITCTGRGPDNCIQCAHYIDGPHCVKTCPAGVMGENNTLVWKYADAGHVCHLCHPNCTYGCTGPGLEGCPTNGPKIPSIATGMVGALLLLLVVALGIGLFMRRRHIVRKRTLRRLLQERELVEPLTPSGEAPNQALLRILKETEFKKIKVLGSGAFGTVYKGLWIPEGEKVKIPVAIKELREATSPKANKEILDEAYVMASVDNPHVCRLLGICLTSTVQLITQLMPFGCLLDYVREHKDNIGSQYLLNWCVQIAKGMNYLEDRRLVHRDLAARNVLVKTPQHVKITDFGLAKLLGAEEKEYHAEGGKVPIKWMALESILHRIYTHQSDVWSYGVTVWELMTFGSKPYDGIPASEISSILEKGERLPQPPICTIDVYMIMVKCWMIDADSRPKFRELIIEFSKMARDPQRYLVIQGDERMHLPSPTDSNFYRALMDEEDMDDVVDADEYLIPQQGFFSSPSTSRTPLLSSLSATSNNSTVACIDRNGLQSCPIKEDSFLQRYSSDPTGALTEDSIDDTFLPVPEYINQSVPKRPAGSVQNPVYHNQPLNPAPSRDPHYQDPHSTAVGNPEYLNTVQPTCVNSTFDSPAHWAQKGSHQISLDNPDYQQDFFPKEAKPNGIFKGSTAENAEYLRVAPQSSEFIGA
Outline: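 MDA-MB-231 cells pretreated 1 h in serum-free medium, then EGF-stimulated for 15 min and lysed. Equal lysate protein (Bradford) assayed by ELISA kits for p-EGFR (Tyr1068, Tyr845, Tyr1173) and p-HER2. Absorbance read at 450 nm, normalized to total EGFR or HER2.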

MCF7 [11] = assay: Inhibition of INS expression in human MCF7 cells at 5 uM by ELISA; assay type: functional, cell-based
MDA-MB-231 [12] = assay: Inhibition of ALDH1 in human MDA-MB-231 cells at 5 to 20 uM after 8 days by FACS analysis; assay type: functional, cell-based
Outline: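 ALDH1-positive MDA-MB-231 cells identified with Aldefluor reagent and quantified by flow cytometry.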

[13] = target: Mitogen-activated protein kinase; ERK1/ERK2 (Homo sapiens) (UniProt P27361+P28482); assay: Inhibition of EGF-induced ERK1/2 phosphorylation in human MDA-MB-231 cells at 1 uM by ELISA; assay type: cell-based
Sequence of Mitogen-activated protein kinase; ERK1/ERK2 (Homo sapiens) (P27361 whole entry, looked up): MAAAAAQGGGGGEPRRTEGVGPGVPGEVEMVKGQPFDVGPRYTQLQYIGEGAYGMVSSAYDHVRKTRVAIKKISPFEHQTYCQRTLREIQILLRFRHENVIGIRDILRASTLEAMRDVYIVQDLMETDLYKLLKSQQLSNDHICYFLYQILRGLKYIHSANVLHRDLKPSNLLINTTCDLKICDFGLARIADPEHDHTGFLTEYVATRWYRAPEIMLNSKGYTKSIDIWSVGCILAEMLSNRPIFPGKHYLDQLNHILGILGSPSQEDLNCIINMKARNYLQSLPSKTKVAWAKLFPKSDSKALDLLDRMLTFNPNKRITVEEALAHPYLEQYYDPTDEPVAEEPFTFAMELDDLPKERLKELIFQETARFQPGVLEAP
Sequence of Mitogen-activated protein kinase; ERK1/ERK2 (Homo sapiens) (P28482 whole entry, looked up): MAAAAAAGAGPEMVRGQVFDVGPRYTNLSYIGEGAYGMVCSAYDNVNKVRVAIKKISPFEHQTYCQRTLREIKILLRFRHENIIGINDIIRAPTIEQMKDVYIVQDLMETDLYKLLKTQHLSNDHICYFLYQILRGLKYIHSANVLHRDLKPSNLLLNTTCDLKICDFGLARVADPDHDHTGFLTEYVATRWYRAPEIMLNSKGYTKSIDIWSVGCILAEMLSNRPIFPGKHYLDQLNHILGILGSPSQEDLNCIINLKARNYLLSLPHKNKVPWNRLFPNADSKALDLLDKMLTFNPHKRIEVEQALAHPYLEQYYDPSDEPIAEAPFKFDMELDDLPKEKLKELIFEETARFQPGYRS

[14] = target: RAF proto-oncogene serine/threonine-protein kinase (Homo sapiens) (UniProt P04049); assay: Inhibition of c-RAF (unknown origin) at 10 uM
Sequence of RAF proto-oncogene serine/threonine-protein kinase (Homo sapiens) (P04049 whole entry): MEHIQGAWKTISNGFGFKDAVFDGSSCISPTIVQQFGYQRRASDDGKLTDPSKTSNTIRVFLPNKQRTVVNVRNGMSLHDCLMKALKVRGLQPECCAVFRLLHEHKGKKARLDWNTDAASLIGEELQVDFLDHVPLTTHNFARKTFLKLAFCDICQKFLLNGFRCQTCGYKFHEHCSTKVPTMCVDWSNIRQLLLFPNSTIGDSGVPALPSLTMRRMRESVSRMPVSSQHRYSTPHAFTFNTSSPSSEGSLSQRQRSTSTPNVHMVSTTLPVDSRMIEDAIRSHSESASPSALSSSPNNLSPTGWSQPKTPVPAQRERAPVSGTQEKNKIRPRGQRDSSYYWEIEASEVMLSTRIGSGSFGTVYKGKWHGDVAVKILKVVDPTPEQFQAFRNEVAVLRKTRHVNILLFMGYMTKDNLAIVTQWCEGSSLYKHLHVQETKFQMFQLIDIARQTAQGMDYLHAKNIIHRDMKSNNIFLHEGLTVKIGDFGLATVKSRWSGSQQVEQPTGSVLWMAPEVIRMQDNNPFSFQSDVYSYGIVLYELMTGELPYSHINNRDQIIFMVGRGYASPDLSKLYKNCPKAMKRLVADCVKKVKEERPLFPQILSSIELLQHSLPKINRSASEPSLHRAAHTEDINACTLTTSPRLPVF
Outline: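 Cell-free kinase profiling was run as a standard 33P-ATP-based in vitro kinase assay.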

[15] = target: T1, Signal transducer and activator of transcription 1-alpha/beta (Homo sapiens) (UniProt P42224); assay: Inhibition of basal level STAT1 phosphorylation in human MCF7 cells at 1 uM by ELISA; assay type: cell-based
T1 sequence (whole entry): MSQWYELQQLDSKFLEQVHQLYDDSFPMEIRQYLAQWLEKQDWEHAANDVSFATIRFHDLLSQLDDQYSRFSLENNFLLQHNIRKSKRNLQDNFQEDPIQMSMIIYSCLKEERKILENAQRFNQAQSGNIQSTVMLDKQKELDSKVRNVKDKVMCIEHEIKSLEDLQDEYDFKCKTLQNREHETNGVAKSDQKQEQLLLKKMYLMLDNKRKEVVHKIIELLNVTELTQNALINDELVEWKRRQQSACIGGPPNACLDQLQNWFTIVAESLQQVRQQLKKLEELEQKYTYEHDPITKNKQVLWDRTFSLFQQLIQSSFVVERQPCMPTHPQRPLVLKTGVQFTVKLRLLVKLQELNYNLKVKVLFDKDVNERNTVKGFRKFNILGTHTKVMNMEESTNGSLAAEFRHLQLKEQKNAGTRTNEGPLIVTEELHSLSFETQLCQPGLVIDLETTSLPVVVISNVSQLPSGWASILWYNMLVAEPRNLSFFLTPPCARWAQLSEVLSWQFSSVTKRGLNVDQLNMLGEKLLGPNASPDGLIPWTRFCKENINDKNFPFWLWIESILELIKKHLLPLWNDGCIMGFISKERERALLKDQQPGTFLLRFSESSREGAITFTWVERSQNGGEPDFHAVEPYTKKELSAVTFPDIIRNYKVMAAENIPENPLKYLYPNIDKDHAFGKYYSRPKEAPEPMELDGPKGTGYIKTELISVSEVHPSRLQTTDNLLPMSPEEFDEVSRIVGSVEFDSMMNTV

MDA-MB-231 [16] = assay: Inhibition of TGF-beta1 expression in human MDA-MB-231 cells at 1 uM after 24 hrs by qPCR analysis; assay type: functional, cell-based
Outline: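 Gene expression was measured by qPCR in MDA-MB-231 breast cancer cells treated with 1µM compound. GAPDH served as the housekeeping internal control.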

[17] = target: RAC-alpha serine/threonine-protein kinase (Homo sapiens) (UniProt P31749); assay: Inhibition of basal level AKT phosphorylation in human MDA-MB-231 cells at 1 uM by ELISA; assay type: cell-based
Sequence of RAC-alpha serine/threonine-protein kinase (Homo sapiens) (P31749 whole entry): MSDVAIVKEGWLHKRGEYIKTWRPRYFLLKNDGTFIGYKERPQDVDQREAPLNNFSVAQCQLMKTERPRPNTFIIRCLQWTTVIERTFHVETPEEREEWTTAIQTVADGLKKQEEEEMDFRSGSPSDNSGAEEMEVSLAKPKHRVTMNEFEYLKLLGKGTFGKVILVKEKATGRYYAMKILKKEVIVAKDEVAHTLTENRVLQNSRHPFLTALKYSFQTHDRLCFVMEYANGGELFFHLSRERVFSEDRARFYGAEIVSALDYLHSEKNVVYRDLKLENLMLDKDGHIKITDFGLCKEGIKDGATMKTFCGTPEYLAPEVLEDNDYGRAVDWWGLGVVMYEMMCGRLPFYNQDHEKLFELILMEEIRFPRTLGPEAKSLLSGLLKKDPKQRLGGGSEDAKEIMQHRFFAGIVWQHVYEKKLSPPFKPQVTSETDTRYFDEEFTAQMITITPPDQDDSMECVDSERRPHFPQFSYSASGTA

[18] = target: Transforming growth factor beta-1 proprotein (Homo sapiens) (UniProt P01137); assay: Inhibition of TGFbeta1 (unknown origin) at 10 uM
Sequence of Transforming growth factor beta-1 proprotein (Homo sapiens) (P01137 279-390 limits assumed): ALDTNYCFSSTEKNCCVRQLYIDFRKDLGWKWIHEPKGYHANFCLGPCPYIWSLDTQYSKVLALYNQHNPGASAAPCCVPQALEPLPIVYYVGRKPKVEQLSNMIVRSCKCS

MDA-MB-231 [19] = assay: Inhibition of TGFbeta expression in human MDA-MB-231 cells at 5 uM by ELISA; assay type: functional, cell-based
[20] = target: Epidermal growth factor receptor (Homo sapiens) (UniProt P00533); assay: Inhibition of EGFR phosphorylation at Tyr790 (unknown origin) at 10 uM

Compound `CCN(CC)CCO/N=C(\c1ccc(SC)cc1)c1cccc2ccccc12.O=C(O)C(=O)O` has an Activity (MCF7 [1]) of 13.88%, an EC50 (HeLa) of 7.5 µM and an Activity (MCF7 [2]) of 74.66%. For the same compound, the EC50 [3] was 4.2 µM, the Activity (MCF7 [4]) was 50% and the selectivity ratio [5] was 2.2. For the same compound, the Activity (MCF7 [6]) was 0.9%, the Activity (MCF7 [7]) was 0.4% and the IC50 (HEK293) was 20 µM. It also gave an Activity (MDA-MB-231 [8]) of 8.5%.
For `CCN(CC)CCO/N=C(\c1ccc(SC)cc1)c1cccc2ccccc12`, the inhibition [9] was “Active”, the inhibition [10] was “Active” and the inhibition (MCF7 [11]) was “inactive”. For the same compound, the inhibition (MDA-MB-231 [12]) was “Active”, the inhibition [13] was “Active” and the inhibition [14] was “inactive”. The inhibition [15] was “inactive”, the inhibition (MDA-MB-231 [16]) was “Active” and the inhibition [17] was “inactive”. The inhibition [18] was “inactive”, the inhibition (MDA-MB-231 [19]) was “inactive” and the inhibition [20] was “inactive”.
